# Reference: article PMC6138487 (British Journal of Clinical Pharmacology, 2018)
# Marks after values point to notes of the source that are not given here.
# Columns and labels:
# Type in all cases: in vivo, human
# [1] = test system: serum low‐density lipoprotein cholesterol (LDL‐C); assay: Serum LDL-C level, M-test; conditions: Day 8 and Day 14; P < 0.001 except 2.5 mg day^–1
# [2] = Pharmacokinetics of elobixibat; conditions: for AUC(0–t), back transformed LSM ratio breakfast/no breakfast / Cmax, back transformed LSM ratio breakfast/no breakfast: linear mixed effect model; for fe144h / Ae144h: urine 0-144 h; for fe144h: arithmetic mean; for Ae144h: geometric mean (CV)
# Outline: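 Single oral dose, 2.5–20 mg, with or without breakfast, in crossover. Plasma was drawn predose and at 0.5–12 h on Days –1, 1, 7 and 8, plus daily. Urine was collected daily except Day 7. Analyte was measured by LC–MS/MS (LLOQ 10.0 pg ml–1). Noncompartmental analysis with linear trapezoidal AUC. Dose proportionality (no-breakfast regimen) was assessed by power model or ANOVA on log values. Food effect: mixed model, back-transformed LSM ratios.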
# [3] = test system: patients with chronic constipation; assay: Adverse events, S-test
# Outline: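 Crossover study with patients randomized 5:1 to test compound (2.5–20 mg) or placebo. Single oral dose on Day 1, taken 15 min before breakfast or without breakfast, then 6-day washout. The alternative regimen was given on Day 8, followed by 5-day observation. Inpatient Day –2 to Day 14. AE type, severity and incidence recorded with vital signs, ECG and laboratory tests. Dose trend by Cochran–Armitage test.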
# [4] = single dose 2.5 mg, before breakfast
# [5] = single dose 2.5 mg, no breakfast
# [6] = single dose 5 mg, before breakfast
# [7] = single dose 10 mg, before breakfast
# [8] = single dose 10 mg, no breakfast
# [9] = single dose 15 mg, before breakfast
# [10] = single dose 15 mg, no breakfast
# [11] = single dose 20 mg, before breakfast
# [12] = single dose 20 mg, no breakfast
# [13] = single dose 2.5 mg, before breakfast (group n=10)
# [14] = single dose 2.5 mg, no breakfast (group n=10)
# [15] = single dose 5 mg, before breakfast (group n=10)
# [16] = single dose 5 mg, no breakfast (group n=10)
# [17] = single dose 10 mg, before breakfast (group n=10)
# [18] = single dose 10 mg, no breakfast (group n=10)
# [19] = single dose 15 mg, before breakfast (group n=10)
# [20] = single dose 15 mg, no breakfast (group n=10)
# [21] = single dose 20 mg, before breakfast (group n=10)
# [22] = single dose 20 mg, no breakfast (group n=9)
structure (smiles),measurement,setting,value
CCCCC1(CCCC)CN(c2ccccc2)c2cc(SC)c(OCC(=O)N[C@@H](C(=O)NCC(=O)O)c3ccccc3)cc2S(=O)(=O)C1 [elobixibat],LDL‐C AUEC compared to placebo (ANCOVA),[1],significantly greater reductions
same,"plasma elobixibat concentration, range",[2]; 2.5-20 mg,picomolar range
same,quantity of drug excreted in the urine,"[2]; all dosing levels, both regimens",less than 0.01%
same,slope of the regression line (power model) for Ae144h,"[2]; no‐breakfast regimen, 2.5-20 mg, dose proportionality",0.9321
same,fraction of dose excreted in urine (fe) up to 144 h,"[2]; no‐breakfast regimen, all dosing groups (2.5-20 mg)",< 0.01%
same,t1/2 versus dose,"[2]; no‐breakfast regimen, P < 0.001, said to be apparent (LLOQ)",prolonged dose‐dependently
same,"AUC(0–t), back transformed LSM ratio breakfast/no breakfast",[2]; single dose 2.5 mg,0.1368
same,"Cmax, back transformed LSM ratio breakfast/no breakfast",[2]; single dose 2.5 mg,0.2448
same,"AUC(0–t), back transformed LSM ratio breakfast/no breakfast",[2]; single dose 5 mg,0.2318
same,"Cmax, back transformed LSM ratio breakfast/no breakfast",[2]; single dose 5 mg,0.2922
same,"AUC(0–t), back transformed LSM ratio breakfast/no breakfast",[2]; single dose 10 mg,0.1989
same,"Cmax, back transformed LSM ratio breakfast/no breakfast",[2]; single dose 10 mg,0.2531
same,"AUC(0–t), back transformed LSM ratio breakfast/no breakfast",[2]; single dose 15 mg,0.1884
same,"Cmax, back transformed LSM ratio breakfast/no breakfast",[2]; single dose 15 mg,0.2085
same,"AUC(0–t), back transformed LSM ratio breakfast/no breakfast",[2]; single dose 20 mg,0.2275
same,"Cmax, back transformed LSM ratio breakfast/no breakfast",[2]; single dose 20 mg,0.2240
same,fe144h,[2]; [4],0.0008 ^a %
same,Ae144h,[2]; [4],24.30 (72.9) ^a ng
same,fe144h,[2]; [5],0.0098%
same,Ae144h,[2]; [5],213.28 (59.5) ng
same,fe144h,[2]; [6],0.0021%
same,Ae144h,[2]; [6],107.50 (63.4) ng
same,fe144h,"[2]; single dose 5 mg, no breakfast",0.0077%
same,Ae144h,"[2]; single dose 5 mg, no breakfast",306.59 (38.8) ng
same,fe144h,[2]; [7],0.0016%
same,Ae144h,[2]; [7],139.38 (49.9) ng
same,fe144h,[2]; [8],0.0070%
same,Ae144h,[2]; [8],598.14 (67.8) ng
same,fe144h,[2]; [9],0.0013 ^a %
same,Ae144h,[2]; [9],188.43 (37.2) ^a ng
same,fe144h,[2]; [10],0.0070 ^a %
same,Ae144h,[2]; [10],873.09 (68.4) ^a ng
same,fe144h,[2]; [11],0.0021 ^a %
same,Ae144h,[2]; [11],384.85 (55.6) ^a ng
same,fe144h,[2]; [12],0.0088%
same,Ae144h,[2]; [12],1623.23 (41.5) ng
same,"AEs associated with gastrointestinal disorders, % of patients",[3]; [13],(40.0) %
same,"AEs associated with gastrointestinal disorders, n of patients",[3]; [13],4
same,"Any AEs, % of patients",[3]; [13],(40.0) %
same,"Any AEs, n of patients",[3]; [13],4
same,"abdominal distention, % of patients",[3]; [13],(20.0) %
same,"abdominal distention, n of patients",[3]; [13],2
same,"abdominal pain lower, % of patients",[3]; [13],(20.0) %
same,"abdominal pain lower, n of patients",[3]; [13],2
same,"diarrhoea, n of patients",[3]; [13],0
same,"AEs associated with gastrointestinal disorders, % of patients",[3]; [14],(20.0) %
same,"AEs associated with gastrointestinal disorders, n of patients",[3]; [14],2
same,"Any AEs, % of patients",[3]; [14],(40.0) %
same,"Any AEs, n of patients",[3]; [14],4
same,"abdominal distention, n of patients",[3]; [14],0
same,"abdominal pain lower, % of patients",[3]; [14],(10.0) %
same,"abdominal pain lower, n of patients",[3]; [14],1
same,"diarrhoea, n of patients",[3]; [14],0
same,"AEs associated with gastrointestinal disorders, % of patients",[3]; [15],(80.0) %
same,"AEs associated with gastrointestinal disorders, n of patients",[3]; [15],8
same,"Any AEs, % of patients",[3]; [15],(80.0) %
same,"Any AEs, n of patients",[3]; [15],8
same,"abdominal distention, n of patients",[3]; [15],0
same,"abdominal pain lower, % of patients",[3]; [15],(40.0) %
same,"abdominal pain lower, n of patients",[3]; [15],4
same,"diarrhoea, % of patients",[3]; [15],(40.0) %
same,"diarrhoea, n of patients",[3]; [15],4
same,"AEs associated with gastrointestinal disorders, % of patients",[3]; [16],(50.0) %
same,"AEs associated with gastrointestinal disorders, n of patients",[3]; [16],5
same,"Any AEs, % of patients",[3]; [16],(50.0) %
same,"Any AEs, n of patients",[3]; [16],5
same,"abdominal distention, % of patients",[3]; [16],(20.0) %
same,"abdominal distention, n of patients",[3]; [16],2
same,"abdominal pain lower, % of patients",[3]; [16],(20.0) %
same,"abdominal pain lower, n of patients",[3]; [16],2
same,"diarrhoea, % of patients",[3]; [16],(30.0) %
same,"diarrhoea, n of patients",[3]; [16],3
same,"AEs associated with gastrointestinal disorders, % of patients",[3]; [17],(10.0) %
same,"AEs associated with gastrointestinal disorders, n of patients",[3]; [17],1
same,"Any AEs, % of patients",[3]; [17],(20.0) %
same,"Any AEs, n of patients",[3]; [17],2
same,"abdominal distention, n of patients",[3]; [17],0
same,"abdominal pain lower, % of patients",[3]; [17],(10.0) %
same,"abdominal pain lower, n of patients",[3]; [17],1
same,"diarrhoea, n of patients",[3]; [17],0
same,"AEs associated with gastrointestinal disorders, % of patients",[3]; [18],(10.0) %
same,"AEs associated with gastrointestinal disorders, n of patients",[3]; [18],1
same,"Any AEs, % of patients",[3]; [18],(30.0) %
same,"Any AEs, n of patients",[3]; [18],3
same,"abdominal distention, n of patients",[3]; [18],0
same,"abdominal pain lower, % of patients",[3]; [18],(10.0) %
same,"abdominal pain lower, n of patients",[3]; [18],1
same,"diarrhoea, n of patients",[3]; [18],0
same,"AEs associated with gastrointestinal disorders, % of patients",[3]; [19],(60.0) %
same,"AEs associated with gastrointestinal disorders, n of patients",[3]; [19],6
same,"Any AEs, % of patients",[3]; [19],(60.0) %
same,"Any AEs, n of patients",[3]; [19],6
same,"abdominal distention, % of patients",[3]; [19],(10.0) %
same,"abdominal distention, n of patients",[3]; [19],1
same,"abdominal pain lower, % of patients",[3]; [19],(10.0) %
same,"abdominal pain lower, n of patients",[3]; [19],1
same,"diarrhoea, % of patients",[3]; [19],(50.0) %
same,"diarrhoea, n of patients",[3]; [19],5
same,"AEs associated with gastrointestinal disorders, % of patients",[3]; [20],(100.0) %
same,"AEs associated with gastrointestinal disorders, n of patients",[3]; [20],10
same,"Any AEs, % of patients",[3]; [20],(100.0) %
same,"Any AEs, n of patients",[3]; [20],10
same,"abdominal distention, % of patients",[3]; [20],(20.0) %
same,"abdominal distention, n of patients",[3]; [20],2
same,"abdominal pain lower, % of patients",[3]; [20],(30.0) %
same,"abdominal pain lower, n of patients",[3]; [20],3
same,"diarrhoea, % of patients",[3]; [20],(70.0) %
same,"diarrhoea, n of patients",[3]; [20],7
same,"AEs associated with gastrointestinal disorders, % of patients",[3]; [21],(30.0) %
same,"AEs associated with gastrointestinal disorders, n of patients",[3]; [21],3
same,"Any AEs, % of patients",[3]; [21],(40.0) %
same,"Any AEs, n of patients",[3]; [21],4
same,"abdominal distention, % of patients",[3]; [21],(20.0) %
same,"abdominal distention, n of patients",[3]; [21],2
same,"abdominal pain lower, % of patients",[3]; [21],(10.0) %
same,"abdominal pain lower, n of patients",[3]; [21],1
same,"diarrhoea, n of patients",[3]; [21],0
same,"AEs associated with gastrointestinal disorders, % of patients",[3]; [22],(11.1) %
same,"AEs associated with gastrointestinal disorders, n of patients",[3]; [22],1
same,"Any AEs, % of patients",[3]; [22],(44.4) %
same,"Any AEs, n of patients",[3]; [22],4
same,"abdominal distention, % of patients",[3]; [22],(11.1) %
same,"abdominal distention, n of patients",[3]; [22],1
same,"abdominal pain lower, n of patients",[3]; [22],0
same,"diarrhoea, n of patients",[3]; [22],0
